ChEMBL document CHEMBL4680109, “A road map for prioritizing warheads for cysteine targeting covalent inhibitors” (Eur J Med Chem, 2018)
pIC50: −log10 of the molar value. Where a name gives a salt, the structure may show the parent alone.

Assays:
[1] = Inhibition of Escherichia coli MurA using UNAG and PEP as substrate preincubated for 30 mins in presence of UNAG followed by PEP addition and measured after 15 mins by malachite green colorimetric assay
In short: (§1)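 IC50 from MurA (E. coli or S. aureus) residual activities at seven compound concentrations. Conditions: 30 min preincubation with UNAG at 37 °C, then PEP, 15 min at 37 °C, in 50 mM Hepes pH 7.8, 0.005% Triton X-114 and 5% DMSO. Malachite green read at 650 nm. Values are means of duplicates.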

[2] = tested on: Escherichia coli; test: Inhibition of Escherichia coli MurA assessed as residual activity at 100 uM using UNAG and PEP as substrate preincubated for 30 mins in presence of UNAG followed by PEP addition and measured after 15 mins in presence of 5 mM cysteine by malachite green colorimetric assay relative to control; details: time 45.0 min
In short: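 MurA from E. coli, with the enzyme diluted in Hepes pH 7.8 containing cysteine (15 mM in buffer, giving 5 mM in incubation). Preincubated with UNAG and compound for 30 min at 37 °C, then PEP added and reacted 15 min at 37 °C. Phosphate read by malachite green at 650 nm. Duplicates; residual activity is versus DMSO control.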

[3] = tested on: Escherichia coli; test: Inhibition of Escherichia coli MurA assessed as residual activity at 100 uM using UNAG and PEP as substrate preincubated for 30 mins in presence of UNAG followed by PEP addition and measured after 15 mins by malachite green colorimetric assay relative to control; details: time 45.0 min
[4] = Inhibition of recombinant cathepsin X (unknown origin) expressed in Pichia pastoris assessed as residual activity at 100 uM using Abz-Fek(Dnp)-OH as substrate preincubated for 30 mins under shaking in presence of 5 mM cysteine followed by substrate addition relative to control; details: Homo sapiens
[5] = tested on: Staphylococcus aureus; test: Inhibition of Staphylococcus aureus MurA expressed in Escherichia coli assessed as residual activity at 100 uM using UNAG and PEP as substrate preincubated for 30 mins in presence of UNAG followed by PEP addition and measured after 15 mins by malachite green colorimetric assay relative to control; details: time 45.0 min
[6] = tested on: Escherichia coli; test: Inhibition of Escherichia coli MurA assessed as residual activity at 1 mM using UNAG and PEP as substrate preincubated for 30 mins in presence of UNAG followed by PEP addition and measured after 15 mins by malachite green colorimetric assay relative to control; details: time 45.0 min
[7] = target: Cathepsin B (Homo sapiens) (UniProt P07858); test: (§2) Inhibition of recombinant cathepsin B (unknown origin) endopeptidase activity expressed in Escherichia coli assessed as residual activity at 100 uM using Z-RR-AMC as substrate preincubated for 30 mins under shaking in presence of 5 mM cysteine followed by substrate addition relative to control
[8] = target: Cathepsin B (Homo sapiens) (UniProt P07858); test: as §2, with “exopeptidase” for “endopeptidase”, “Abz-GIVRAK(Dnp)-OH” for “Z-RR-AMC”
[9] = Inhibition of Staphylococcus aureus MurA expressed in Escherichia coli using UNAG and PEP as substrate preincubated for 30 mins in presence of UNAG followed by PEP addition and measured after 15 mins by malachite green colorimetric assay; in short: as §1
[10] = tested on: Escherichia coli; test: Inhibition of Escherichia coli MurA assessed as residual activity at 250 uM using UNAG and PEP as substrate preincubated for 30 mins in presence of UNAG followed by PEP addition and measured after 15 mins by malachite green colorimetric assay relative to control; details: time 45.0 min
[11] = Drug degradation in pH 7.4 PBS buffer at 100 uM measured up to 24 hrs by LC-MS/MS analysis; assay type: physicochemical; details: pH 7.4, 24 h
[12] = tested on: Escherichia coli; test: Inhibition of Escherichia coli MurA assessed as residual activity at 25 uM using UNAG and PEP as substrate preincubated for 30 mins in presence of UNAG followed by PEP addition and measured after 15 mins by malachite green colorimetric assay relative to control

| Compound | pIC50 [1] | Activity [2] [%] | Activity [3] [%] | Activity [4] [%] | Activity [5] [%] | Activity [6] [%] | Activity [7] [%] | Activity [8] [%] | pIC50 [9] | Activity [10] [%] | Stabilty [11] | Activity [12] [%] |
| --- | --- | --- | --- | --- | --- | --- | --- | --- | --- | --- | --- | --- |
| COC(=O)/C=C/C(=O)OC [DIMETHYL FUMARATE] | 3.76 | 90 | 50 | 89 | 82 | 88 | 100 | 100 |  |  |  |  |
| CCOC(=O)C#Cc1ccccc1 |  | 99 | 75 | 92 | 67 |  | 85 | 70 |  |  |  |  |
| CCOC(=O)C#CC(F)(F)F | 4.62 | 98 | 15 | 99 | 31 |  | 100 | 89 | 4.33 | 100 |  |  |
| O=c1[nH]sc2ccccc12 | 5.96 | 99 | 2 | 100 | 0 |  | 100 | 96 | 6.03 |  |  |  |
| O=C1C=CC(=O)N1Cc1ccccc1 | 6.25 | 99 | 2 | 96 | 0 |  | 100 | 87 | 5.98 |  |  |  |
| C/C=N/Nc1cc2ccccc2cn1 |  | 100 | 99 | 79 | 54 |  | 100 | 100 |  |  |  |  |
| O=C(CCl)N1CCC(Cc2ccccc2)CC1 |  | 99 |  |  | 55 |  | 78 |  |  |  |  |  |
| C=CC(=O)N1CCC(Cc2ccccc2)CC1 |  |  |  |  |  |  |  |  |  |  | Unstable |  |
| O=C(CCl)Nc1ccccc1 |  | 95 | 100 | 99 | 59 |  | 100 | 88 |  |  |  |  |
| O=C1C=CC(=O)N1C1CCCCC1 | 6.26 | 100 | 1 | 96 | 0.3 |  | 96 | 89 | 6.19 |  |  | 85 |
| O=C(CCl)Nc1cc(C(F)(F)F)cc(C(F)(F)F)c1 | 4.12 | 80 |  | 96 | 96 |  | 75 |  | 4.00 |  |  |  |
| COc1cc2c(cc1OC)CN(C(=O)CCl)CC2 | 3.85 | 98 | 61 | 97 | 54 |  |  |  | 3.77 |  |  |  |
| O=C(CCl)c1ccccc1 [PHENACYL CHLORIDE] | 5.65 | 93 | 3 | 86 | 7 |  | 63 | 34 | 5.52 |  |  |  |
| N#C/C=C/C(F)(F)F | 4.02 | 100 | 47 | 86 | 81 | 100 | 100 | 88 |  |  |  |  |
| O=C(CBr)c1ccccc1 |  | 94 | 2 | 75 | 7 |  | 83 | 27 |  |  |  |  |
| FC(F)(F)c1cccc(N=C=S)c1 | 4.55 | 99 | 3 | 87 | 9 |  | 100 | 97 | 4.28 |  |  |  |
| COc1ccccc1C(=O)CBr | 6.42 | 100 | 3 | 74 | 4 |  | 90 | 55 | 5.74 |  |  |  |
| S=C=NCc1ccccc1 [BENZYL ISOTHIOCYANATE] | 5.43 | 100 | 3 | 22 | 41 |  | 75 | 18 |  |  |  |  |
| COc1ccc(N=C=S)cc1 | 4.35 | 94 | 33 | 55 | 91 |  | 100 | 99 |  |  |  |  |
| CC#CC(=O)OCC |  | 100 | 82 | 96 | 91 |  | 96 | 84 |  |  |  |  |
| COc1cc(NC(=O)CCl)cc(OC)c1 |  | 96 | 61 | 84 | 52 |  | 90 | 87 |  |  |  |  |
| C/C=C/C(=O)OC | 3.64 | 96 | 41 | 84 | 66 |  | 100 | 97 |  |  |  |  |
| C/C=C/C#N |  | 100 | 100 | 90 | 97 |  | 100 | 87 |  |  |  |  |
| C=CC(=O)Nc1cc(C(F)(F)F)cc(C(F)(F)F)c1 | 3.79 | 100 |  | 92 | 72 | 86 |  |  |  |  |  |  |
| S=C=Nc1ccccc1 [PHENYLISOTHIOCYANATE] | 4.05 | 91 | 53 | 67 | 75 |  | 100 | 98 |  |  |  |  |
| Cc1ccc(S)cc1 | 5.90 | 94 | 6 | 100 | 23 |  | 100 | 67 | 5.11 |  |  |  |
| C=CS(=O)(=O)c1ccccc1 [(ETHENYLSULFONYL)BENZENE] | 4.82 | 96 | 12 | 93 | 30 |  | 100 | 87 | 4.47 |  |  |  |
| C[C@@H]1O[C@@H]1P(=O)(O)O |  |  |  |  |  |  |  |  |  |  |  | 3 |
